Compound activity: PubChem BioAssay, several laboratories
Hits are enriched below; roughly 1.3% of the tested compounds scored in any of these assays.
proCasp7 act = activates human procaspase-7, counter-screen for procaspase-3 activators | AID 463210 | 330,000 tested, 0.093% active | activation, % at 8.5 µM | recombinant procaspase-7, Ac-DEVD-pNA absorbance 405 nm; D23A/D198A/D206A triple mutant, cannot self-cleave; scale: DMSO 0, 5 µM enzyme 100 | P55210;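 active means percent activation above the screen-wide mean plus 3 SD, cut at about 25% in these data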
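buffer or medium = Zinc-free HEPES/NaCl buffer, pH 7.4 | material = Procaspase-7 triple mutant (PC-7 D3A) | input = 2 µM procaspase-7 mutant as dispensed | signal = Epi-absorbance of released pNA at 405 nm, two timepoints | timing = 1 h preincubation, 2 h reaction | replicates = singlicate compound testing | evaluation = % activation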
CHT PAM = allosteric activators of human choline transporter CHT. Q9GZV3. CHT-expressing cells, membrane potential dye, choline EC20; hits give high values; LV-AA mutant CHT in HEK293 cells. B-score at 10 µM. 310,000 tested, 0.49% active. AID 488977;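 active means initial fluorescence not abnormally high and integrated response B-score, plate-corrected, over 3 SD above library mean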
procasp3 activ = activators of human procaspase-3 | recombinant procaspase-3 D3A, Ac-DEVD-pNA absorbance 405 nm | activation, % at 8.5 µM | 330,000 tested, 0.11% active;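 active means activation above the mean of all tested compounds plus 3 SD, cut at about 21% in these data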
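Compound: 8.5 µM single point, 0.8% DMSO / Material: Autoprocessing-dead procaspase-3 D3A mutant enzyme / Timing: 1 h preincubation plus 2 h reaction at 25 °C / Medium: Zinc-free HEPES/NaCl buffer with 0.01% Triton X-100 at pH 7.4 / Technique: 405 nm absorbance of p-nitroaniline, reads at 0 and 120 min / Repeats: one well per compound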
CHT inh = inhibits the human high affinity choline transporter; AID 488975; 310,000 tested, 0.86% active; B-score at 10 µM; CHT-expressing cells, membrane potential dye, choline response; hits give low values; Q9GZV3;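 active means B-score over 3 SD under the library average, and starting fluorescence ratio not unusually high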;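 further: choline stimulus applied at its EC90 after an EC20 pre-addition; B-score computed on integrated fluorescence ratio after choline addition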
proCasp7 act trip = counter-screen: procaspase-7 (human) activation in triplicate; shares compounds with procasp3 activ; recombinant procaspase-7, Ac-DEVD-pNA absorbance; asp23/198/206-to-Ala mutant, cannot self-cleave; activation, % at 8.5 µM; 210 tested, under 10 active;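 active means mean activation above a set limit taken from an earlier procaspase-7 screen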
procasp3 conf = procaspase-3 (human) activation, confirmed. AID 488954. 210 tested, 10% active. shares compounds with procasp3 activ. recombinant PC-3 D3A, Ac-DEVD-pNA absorbance 405 nm; 100% is higher-enzyme control. activation, % at 8.5 µM;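 active means mean activation above a set limit carried over from the earlier primary screen, cut at about 22% in these data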
PC3 dual counter = counter-screen for dual procaspase-3/7 activators: human procaspase-3 activation; shares compounds with proCasp7 act; 290 tested, under 10 active; recombinant PC-3 D3A, Ac-DEVD-pNA absorbance 405 nm; aspartates 9, 28, 175 changed to alanine; 100% = enzyme control; activation, % at 8.5 µM;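 active means mean percent activation across triplicates above a set limit taken from the earlier primary procaspase-3 screen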
PC7 dual conf = activates human procaspase-7, confirming dual procaspase activators; shares compounds with proCasp7 act; recombinant procaspase-7, Ac-DEVD-pNA absorbance 405 nm; D23A/D198A/D206A mutant that cannot self-cleave; activation, % at 8.5 µM; 290 tested, under 10 active; AID 493115;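 active means mean activation above a set limit carried over from the earlier primary screen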
Large screens that a line does not name were inactive (follow-up assays come after a bar, where shown).

CCCNc1cc(C)c(C#N)c2nc3ccccc3n12	none
CC12CCC(=O)N1C(C(=O)NNC(=O)c1ccc(Br)cc1)CS2 (stereo not given)	none (no result: CHT PAM, CHT inh)
Cc1ccc(NC(=S)N2CCC(NC(=O)c3ccc(F)cc3)CC2)cc1C	none
CCC(=O)c1ccc(OCC(=O)c2ccc3c(c2)NC(=O)CO3)cc1	procasp3 activ 23 | proCasp7 act trip inactive | procasp3 conf inactive
Cc1ccc(CN(C)C(=O)CC2C(=O)NCCN2CC2CCCCC2)cc1 (stereo not given)	none
CCc1ccc(-n2nc3cc(C)c(N)cc3n2)cc1	proCasp7 act 28, procasp3 activ 35 | PC3 dual counter inactive | PC7 dual conf inactive
CC1CN(C(=O)c2ccccc2OCc2ccc(Cl)cc2Cl)CC(C)O1 (stereo not given)	none (no result: CHT PAM, CHT inh)
NS(=O)(=O)c1ccc(N2N=C(c3ccccc3)CC2c2ccccc2Br)cc1 (stereo not given)	proCasp7 act 68, procasp3 activ 26 (no result: CHT PAM, CHT inh) | PC3 dual counter inactive | PC7 dual conf inactive
COc1ccc(-c2csc(N)n2)cc1	none
COc1ccccc1N(C(=O)c1snc(C(N)=O)c1N)C(C(=O)NC1CCCCC1)c1cccc(OC)c1OC (stereo not given)	proCasp7 act 37 | PC3 dual counter inactive | PC7 dual conf inactive
NS(=O)(=O)c1ccc(N2N=C(c3ccccc3)CC2c2cccc(F)c2)cc1 (stereo not given)	proCasp7 act 67, procasp3 activ 40 | PC3 dual counter inactive | PC7 dual conf inactive
COC(=O)C1CCN(CC(=O)Nc2ccc(C(=O)Nc3ccccc3OC)cc2)CC1	none (no result: CHT PAM, CHT inh)
O=C(c1cccc(C(F)(F)F)c1)C1CCCN(C(=O)c2cc(C3CC3)[nH]n2)C1 (stereo not given)	none
Cc1ccc2c(n1)sc1c(-c3ccccc3)c(C#N)c(N)nc12	proCasp7 act 44, procasp3 activ 79 | PC3 dual counter inactive | PC7 dual conf inactive
CCN1C(=O)N/C(=C/c2ccc(Sc3ccc(C)cc3)o2)C1=O	proCasp7 act 71, procasp3 activ 38 | PC3 dual counter inactive | PC7 dual conf inactive
O=C(COC(=O)[C@H](Cc1ccccc1)NC(=O)c1ccco1)Nc1ccccc1OC(F)F	none (no result: CHT PAM, CHT inh)
CCOC(=O)c1cnc2ccc(C)cc2c1Sc1ccccc1	none
CN1C2C(Br)CCCCN2c2ccc(F)cc2S1(=O)=O (stereo not given)	none
CC(=O)Oc1cccc2c1C(=O)c1c(OC(C)=O)cc(C(=O)O)cc1C2=O	procasp3 activ 26.1 | proCasp7 act trip inactive | procasp3 conf 31.9
COc1ccc(CS(=O)(=O)c2ncn[nH]2)cc1	none
OC1CCN(c2c3c(nc4cc(-c5cccc(F)c5)nn24)CCCC3)CC1	none
Cc1ccc(-c2cn(S(=O)(=O)c3cccc4nsnc34)nc2N)cc1	procasp3 activ 23 | proCasp7 act trip inactive | procasp3 conf inactive
CCOc1cccc(OCCOc2ccc(C(=O)c3ccccc3)cc2)c1	proCasp7 act 26 | PC3 dual counter inactive | PC7 dual conf inactive
O=C(c1ccco1)N1CCN(C(=S)NCc2ccc(F)cc2)CC1	none
c1ccc(C2=NN(c3ccccc3)CC2)cc1	proCasp7 act 39, procasp3 activ 36 | PC3 dual counter inactive | PC7 dual conf inactive
Cc1ccc(N)cc1NC(=O)CN1CCOCC1	proCasp7 act 26 | PC3 dual counter inactive | PC7 dual conf inactive
